Source: ChEMBL document CHEMBL5344453, “Selective Recognition of c-KIT 1 G-Quadruplex by Structural Tuning of Heteroaromatic Scaffolds and Side Chains” (ACS Med Chem Lett, 2024)
pKd: −log10 of the molar value.

Experiments:
K562 [1] = test: Attenuation of proto-oncogene expression in human c-KIT-positive K562 cells assessed as reduction in c-KIT oncogene expression at 6 uM measured after 24 hrs by qRT-PCR analysis relative to control; format: functional
Method in brief: (§1)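 K562 cells treated 24 h at two doses per ligand (3 and 6 μM, 5.5 and 11 μM; positive control 2 and 4 μM). c-KIT, c-MYC and BCL-2 mRNA measured by qRT-PCR and normalized to housekeeping gene 18s, relative to untreated control.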

Quadruplex DNA [2] = test: Stabilization of 5-FAM/3-TAMRA labelled G-quadruplex c-KIT1 5-FAM-GGGAGGGCGCTGGGAGGAGGG-TAMRA-3 (unknown origin) assessed as change in melting temperature incubated for 1 hr in dark condition by FRET-based melting assay; format: nucleic-acid assay; details: dose 1-10 µM
Method in brief: (§2)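 FRET melting of dual-fluorophore (FAM/TAMRA) tagged G-quadruplex (200 nM) in 60 mM potassium cacodylate, pH 7.4. The screen used 1 μM ligand; dose series used 1, 3, 5, 7 and 10 μM. ΔTm was taken against the Tm of the same oligonucleotide without ligand.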

Quadruplex DNA [3] = test: Binding affinity to G-quadruplex VEGF 5-FAM-CGGGGCGGGCCGGGGGCGGGGT-TAMRA-3 (unknown origin) assessed as dissociation constant by measuring thermogram by isothermal titration calorimetry (ITC) assay; format: nucleic-acid assay
Method in brief: (§3)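 ITC of ligand binding to folded G4 in 100 mM Tris-KCl buffer, pH 7.4. Kd and stoichiometry were obtained from the isothermal heat curve and binding isotherm.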

K562 [4] = test: Attenuation of proto-oncogene expression in human c-KIT-positive K562 cells assessed as reduction in BCL-2 oncogene expression at 3 uM measured after 24 hrs by qRT-PCR analysis relative to control; format: functional; method in brief: as §1
Quadruplex DNA [5] = test: Stabilization of G-quadruplex BCL2 5-FAM-AGGGGCGGGCGCGGGAGGAAGGGGGCGGGAGCGGGGCTG-TAMRA-3 (unknown origin) assessed as change in melting temperature at 10 uM incubated for 1 hr in dark condition by FRET-based melting assay; format: nucleic-acid assay; method in brief: as §2
[6] = Reduction of c-MYC oncogene expression in human K562 cells transfected with c-MYC plasmid construct assessed as reduction in luciferase expression at 3 uM measured after 36 hrs by luciferase reporter assay; format: functional
Method in brief: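 Promoter luciferase reporter: K562 cells transfected with a c-MYC promoter G4-containing luciferase-expressing plasmid, then ligand-treated at two doses each (3 and 6 μM, or 5.5 and 11 μM); read-out as relative luciferase expression, reported as percent reduction.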

Quadruplex DNA [7] = test: Stabilization of G-quadruplex VEGF 5-FAM-CGGGGCGGGCCGGGGGCGGGGT-TAMRA-3 (unknown origin) assessed as change in melting temperature at 10 uM incubated for 1 hr in dark condition by FRET-based melting assay; format: nucleic-acid assay; method in brief: as §2
Quadruplex DNA [8] = test: Stabilization of G-quadruplex c-KIT2 5-FAM-GGGCGGGCGCGAGGGAGGGG-TAMRA-3 (unknown origin) assessed as change in melting temperature at 1 uM incubated for 1 hr in dark condition by FRET-based melting assay; format: nucleic-acid assay
Method in brief: (§4)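 FRET melting of dual-fluorophore-tagged oligonucleotides (200 nM) in 60 mM potassium cacodylate buffer, pH 7.4, with ligand at 1 μM; ΔTm taken against the ligand-free oligonucleotide Tm as control.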

[9] = Reduction of BCL-2 oncogene expression in human K562 cells transfected with BCL-2 plasmid construct assessed as reduction in luciferase expression at 6 uM measured after 36 hrs by luciferase reporter assay; format: functional
Method in brief: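 K562 cells were transfected with luciferase plasmids carrying the c-KIT, c-MYC or BCL-2 promoter G4. They were then treated with ligand (3 and 6 μM or 5.5 and 11 μM), and relative luciferase expression was measured.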

K562 [10] = test: Induction of cell cycle arrest in human K562 cells assessed as accumulation at G0/G1 phase at 3 uM incubated for 24 hrs by propidium iodide based assay; format: functional
Method in brief: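 K562 cells were treated with ligand (3 and 6 μM or 5.5 and 11 μM) and stained with propidium iodide. The fraction of cells in each cell-cycle phase was determined by flow cytometry.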

[11] = Reduction of c-KIT protein expression in human K562 cells at 6 uM measured after 24 hrs by Western blotting analysis relative to control; format: functional
Method in brief: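 K562 cells were treated with ligand (3 and 6 μM or 5.5 and 11 μM). c-KIT protein was measured by Western blot with GAPDH as the housekeeping reference, relative to control.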

[12] = Cytotoxicity against HEK293 cells assessed as cell viability measured after 24 hrs by XTT formazan assay; format: toxicity, cell-based; details: human
K562 [13] = test: Induction of apoptosis in human K562 cells assessed as cell death at 6 uM incubated for 24 hrs by FITC-Annexin V and PI analysis relative to control; format: functional
Method in brief: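 K562 cells after ligand treatment dual-stained with annexin V and propidium iodide. Apoptotic cell populations (early and late) scored by flow cytometry dot plot analysis.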

Quadruplex DNA [14] = test: Stabilization of G-quadruplex c-MYC 5-FAM-TGGGGAGGGTGGGGAGGGTGGGGAAGG-TAMRA- 3 (unknown origin) assessed as change in melting temperature at 10 uM incubated for 1 hr in dark condition by FRET-based melting assay; format: nucleic-acid assay; method in brief: as §2
Quadruplex DNA [15] = test: Binding affinity to G-quadruplex c-MYC 5-FAM-TGGGGAGGGTGGGGAGGGTGGGGAAGG-TAMRA-3 (unknown origin) assessed as dissociation constant by measuring thermogram by isothermal titration calorimetry (ITC) assay; format: nucleic-acid assay; method in brief: as §3
Quadruplex DNA [16] = test: Stabilization of G-quadruplex c-MYC 5-FAM-TGGGGAGGGTGGGGAGGGTGGGGAAGG-TAMRA- 3 (unknown origin) assessed as change in melting temperature at 1 uM incubated for 1 hr in dark condition by FRET-based melting assay; format: nucleic-acid assay; method in brief: as §4
Quadruplex DNA [17] = test: Binding affinity to excessive G-quadruplex c-KIT1 5-FAM-GGGAGGGCGCTGGGAGGAGGG-TAMRA-3 (unknown origin) assessed as fold increase in fluorescence intensity at 1 uM incubated for 1 hr in dark condition by fluorescence spectroscopy assay relative to c-KIT2; format: nucleic-acid assay
Method in brief: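 Ligand (1.0 μM) titrated to saturation with increasing G-quadruplex in 100 mM Tris-KCl buffer, pH 7.4. The value is the ratio of the c-KIT 1 fold change in fluorescence intensity to the fold change obtained with VEGF or c-KIT 2.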

K562 [18] = test: Attenuation of proto-oncogene expression in human c-KIT-positive K562 cells assessed as reduction in c-MYC oncogene expression at 6 uM measured after 24 hrs by qRT-PCR analysis relative to control; format: functional; method in brief: as §1
Quadruplex DNA [19] = test: Binding affinity to G-quadruplex c-MYC 5-FAM-TGGGGAGGGTGGGGAGGGTGGGGAAGG-TAMRA-3 (unknown origin) assessed as dissociation constant by fluorescence spectroscopy assay; format: nucleic-acid assay
Method in brief: (§5)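 Fluorimetric titration of ligand held at 1.0 μM with increasing concentrations of G4 or dsDNA until saturation. Change in ligand fluorescence intensity was fitted for Kd. Run in 100 mM Tris-KCl buffer, pH 7.4.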

Quadruplex DNA [20] = test: Binding affinity to G-quadruplex VEGF 5-FAM-CGGGGCGGGCCGGGGGCGGGGT-TAMRA-3 (unknown origin) assessed as dissociation constant by fluorescence spectroscopy assay; format: nucleic-acid assay; method in brief: as §5

CN(C)CCCNC(=O)c1ccc(-n2cc(-c3ccc4[nH]c5ccccc5c4c3)nn2)cc1
inhibition at 6 µM (K562 [1]): 73%
Activity (Quadruplex DNA [2]): Dose-Dependent Effect
pKd (Quadruplex DNA [3]): 4.80
inhibition at 3 µM (K562 [4]): 29%
ΔTm (Quadruplex DNA [5]): 12.1 °C
inhibition at 3 µM [6]: 6%
ΔTm (Quadruplex DNA [7]): 11.2 °C
ΔTm (Quadruplex DNA [8]): 9.9 °C
inhibition at 6 µM [9]: 15.8%
Activity (K562 [10]): 74.1%
inhibition at 6 µM [11]: 65.5%
IC50 at 24 h [12]: > 50 µM
Activity (K562 [13]): 63%
ΔTm (Quadruplex DNA [14]): 17.3 °C
pKd (Quadruplex DNA [15]): 5.21
ΔTm (Quadruplex DNA [16]): 3.2 °C
fold change (FC) (Quadruplex DNA [17]): 3.2
inhibition at 6 µM (K562 [18]): 19%
pKd (Quadruplex DNA [19]): 5.57
pKd (Quadruplex DNA [20]): 5.54
